Reference: ChEMBL document CHEMBL2157873, “Development and characterization of endocannabinoid hydrolases FAAH and MAGL inhibitors bearing a benzotriazol-1-yl carboxamide scaffold” (Bioorg Med Chem, 2012)
Calls of active or inactive are those of the source. The calls are words filed in the database; no cut-off is given here.

How the values were obtained:
Homo sapiens = species on record: Homo sapiens; experiment: Selectivity ratio of IC50 for human recombinant FAAH to IC50 for human MAGL
Summary of the method: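 Selectivity calculated as IC50 for human FAAH divided by IC50 for human MAGL. Both IC50 values from radiometric hydrolysis assays: [3H]-AEA with MBP-fused FAAH and [3H]-2-OG with pure MAGL. Each assay had 30 min inhibitor preincubation. Means of three independent experiments in duplicate.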

[1] = target: T1, Fatty-acid amide hydrolase 1 (Homo sapiens, UniProt O00519); experiment: Inhibition of human recombinant FAAH assessed as [3H]-AEA hydrolysis preincubated for 30 mins […] measured after 10 mins by liquid scintillation counting
T1 sequence (O00519 whole entry): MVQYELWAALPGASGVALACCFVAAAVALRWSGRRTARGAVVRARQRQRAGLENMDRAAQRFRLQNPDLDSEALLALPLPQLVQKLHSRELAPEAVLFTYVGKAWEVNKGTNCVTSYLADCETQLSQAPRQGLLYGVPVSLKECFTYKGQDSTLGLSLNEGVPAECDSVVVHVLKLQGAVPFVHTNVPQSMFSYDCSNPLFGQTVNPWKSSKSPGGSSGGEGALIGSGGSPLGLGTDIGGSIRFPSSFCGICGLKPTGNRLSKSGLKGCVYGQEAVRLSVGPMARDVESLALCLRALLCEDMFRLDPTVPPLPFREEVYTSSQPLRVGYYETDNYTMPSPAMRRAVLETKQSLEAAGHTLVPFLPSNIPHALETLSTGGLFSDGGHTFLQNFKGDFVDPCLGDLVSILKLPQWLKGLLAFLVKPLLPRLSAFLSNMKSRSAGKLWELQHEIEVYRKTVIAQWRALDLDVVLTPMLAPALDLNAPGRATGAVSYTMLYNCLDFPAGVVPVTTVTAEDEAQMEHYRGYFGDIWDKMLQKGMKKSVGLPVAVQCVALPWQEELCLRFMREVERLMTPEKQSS
Summary of the method: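 Human FAAH fused to maltose-binding protein, preincubated 30 min at 22 °C with inhibitor at various concentrations (Tris 10 mM, EDTA 1 mM, pH 8.0, inhibitor in DMSO). [3H]-anandamide (50,000 dpm) added, 10 min at 37 °C. Stopped with cold methanol/chloroform (1:1), aqueous-phase radioactivity by scintillation, blank subtracted, percent of control fitted as dose-response. Three independent experiments in duplicate.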

Monoglyceride lipase [2] = target: T2, Monoglyceride lipase (Homo sapiens, UniProt Q99685); experiment: Inhibition of human MAGL assessed as [3H]-2-OG hydrolysis preincubated for 30 mins before [3H]-2-OG addition measured after 10 mins by liquid scintillation counting
T2 sequence (Q99685 whole entry): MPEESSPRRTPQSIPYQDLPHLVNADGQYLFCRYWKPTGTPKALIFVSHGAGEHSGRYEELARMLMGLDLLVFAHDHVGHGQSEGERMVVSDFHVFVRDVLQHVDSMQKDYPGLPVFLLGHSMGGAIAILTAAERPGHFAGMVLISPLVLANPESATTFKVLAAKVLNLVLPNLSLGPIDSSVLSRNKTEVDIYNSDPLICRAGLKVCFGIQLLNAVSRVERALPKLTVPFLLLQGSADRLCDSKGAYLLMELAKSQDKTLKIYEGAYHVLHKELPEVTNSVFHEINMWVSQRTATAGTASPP
Summary of the method: (§1)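 [3H]-2-oleoylglycerol then added at 10 µM final. Stopped with methanol-chloroform (1:1), centrifuged 5 min at 700 g, aqueous-phase radioactivity read by liquid scintillation, no-enzyme blank subtracted. Means of three independent experiments in duplicate.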

[3] = target: T3, Fatty-acid amide hydrolase 1 (Homo sapiens) (UniProt O00519); experiment: Inhibition of human recombinant FAAH assessed as [3H]-AEA hydrolysis preincubated for 30 mins […] measured at 10^-5 M after 10 mins by liquid scintillation counting
T3 sequence (whole entry): T1 sequence (O00519 whole entry)

Monoglyceride lipase [4] = target: T2, Monoglyceride lipase; experiment: Inhibition of MAGL; summary of the method: as §1
[5] = target: T1, Fatty-acid amide hydrolase 1; experiment: Inhibition of FAAH
Summary of the method: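 Human FAAH fused to maltose-binding protein, preincubated 30 min at 22 °C with inhibitor (various concentrations, in DMSO) in Tris 10 mM, EDTA 1 mM, pH 8.0. [³H]-anandamide substrate added, then 10 min at 37 °C. Stopped with cold methanol/chloroform (1:1). Aqueous-phase radioactivity counted by liquid scintillation, with the no-enzyme blank subtracted. Activity taken as percent of control; IC50 from dose-response curves; three independent experiments in duplicate.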

[6] = target: T4, Monoglyceride lipase (Homo sapiens) (UniProt Q99685); experiment: Ratio of JZL184 IC50 to compound IC50 for human MAGL
T4 sequence (whole entry): T2 sequence (Q99685 whole entry)

Monoglyceride lipase [7] = target: T2, Monoglyceride lipase; experiment: Irreversible inhibition of human MAGL using p-nitrophenylpropionate as substrate
Summary of the method: (§2)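 MAGL (3 ng; Tris 50 mM, LDAO 0.1%, pH 8.0) added to p-nitrophenylpropionate (1.25 mM) plus inhibitor at various concentrations, both in DMSO. […] Done four times in quadruplicate.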

[8] = target: T4, Monoglyceride lipase (Homo sapiens); experiment: Ratio of Kinact to Ki for human MAGL using p-nitrophenylpropionate as substrate; summary of the method: as §2
[9] = target: T4, Monoglyceride lipase (Homo sapiens); experiment: Irreversible inhibition of human MAGL assessed as [3H]-2-OG hydrolysis preincubated for 30 mins before [3H]-2-OG addition measured at 10^-8 M to 10^-9 M measured after 300 fold dilution rapid dilution assay
Summary of the method: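 Human MAGL (800 ng in Tris 50 mM, BSA 0.15%, pH 8.0) incubated 30 min at room temperature with inhibitor at 10^-8 or 10^-9 M in the mixture (DMSO). Diluted 300-fold in buffer, 15 min incubation, then [3H]-2-OG hydrolase activity read on an aliquot holding 10 ng enzyme by the standard radiometric method. Performed two times in triplicate.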

[10] = target: Monoglyceride lipase (Homo sapiens) (UniProt Q99685); experiment: Ratio of JZL184 IC50 to compound IC50 for human MAGL

SMILES	Ratio IC50 (Homo sapiens)	IC50 [1]	IC50 (Monoglyceride lipase [2])	also measured
O=C(N1CCN(Cc2ccc(Cl)cc2)CC1)n1nnc2ccccc21	1.5	17 nM	11 nM	
O=C(NC1CCCCC1)c1cc(N2CCN(C(=O)n3nnc4ccccc43)CC2)ccc1[N+](=O)[O-]	12	490 nM	41 nM	
O=C(N1CCN(Cc2cccc([N+](=O)[O-])c2)CC1)n1nnc2ccccc21	5.4	43 nM	8 nM	
O=C(c1ccc(N2CCN(C(=O)n3nnc4ccccc43)CC2)c([N+](=O)[O-])c1)N1CCOCC1	2	1950 nM	955 nM	
CN1CCN(C(=O)c2cc(N3CCN(C(=O)n4nnc5ccccc54)CC3)ccc2[N+](=O)[O-])CC1	> 100		141 nM	inhibition [3]: 40%
O=C(N1CCN(c2ccccc2F)CC1)n1nnc2ccccc21	0.44	13 nM	30 nM	
O=C(N1CCN(c2ccccc2)CC1)n1nnc2ccccc21	0.5	11 nM	21 nM	
O=C(N1CCN(Cc2cccc3ccccc23)CC1)n1nnc2ccccc21	4	13 nM	3 nM	
O=C(c1cc(N2CCN(C(=O)n3nnc4ccccc43)CC2)ccc1[N+](=O)[O-])N1CCCCC1	60	2290 nM	38 nM	
O=C(N1CCN(C(c2ccccc2)c2ccccc2)CC1)n1nnc2ncccc21				IC50 (Monoglyceride lipase [4]): 4 nM
O=C(N1CCN(Cc2ccc3ccccc3c2)CC1)n1nnc2ccccc21	1.3	12 nM	9 nM	
O=C(N1CCN(Cc2ccc(-c3ccccc3)cc2)CC1)n1nnc2ccccc21	0.3	18 nM	62 nM	
O=C(Oc1ccc([N+](=O)[O-])cc1)N1CCC(C(O)(c2ccc3c(c2)OCO3)c2ccc3c(c2)OCO3)CC1		36300 nM		IC50 [5]: 4690 nM
CC(C)NC(=O)c1ccc(N2CCN(C(=O)n3nnc4ccccc43)CC2)c([N+](=O)[O-])c1	0.43	158 nM	372 nM	
O=C(N1CCN(Cc2ccc(F)cc2)CC1)n1nnc2ccccc21	1.5	15 nM	10 nM	
O=C(Nc1ccccc1)c1cccc(CN2CCN(C(=O)n3nnc4ccccc43)CC2)c1	4.8	35 nM	7 nM	
CC(C)NC(=O)c1cc(N2CCN(C(=O)n3nnc4ccccc43)CC2)ccc1[N+](=O)[O-]	8.9	2090 nM	234 nM	
O=C(N1CCN(C/C=C/c2ccccc2)CC1)n1nnc2ccccc21	0.8	28 nM	33 nM	
CN1CCN(C(=O)c2cccc(CN3CCN(C(=O)n4nnc5ccccc54)CC3)c2)CC1	4.3	1380 nM	324 nM	
O=C(N1CCN(Cc2cccc(Cl)c2)CC1)n1nnc2ccccc21	4.5	9 nM	2 nM	

SMILES	Ratio IC50 (Homo sapiens)	IC50 [1]	IC50 (Monoglyceride lipase [2])	also measured
O=C(c1cc(N2CCN(C(=O)n3nnc4ccccc43)CC2)ccc1[N+](=O)[O-])N1CCOCC1	> 100		162 nM	inhibition [3]: 40%
O=C(NC1CCCCC1)c1cccc(CN2CCN(C(=O)n3nnc4ccccc43)CC2)c1	3.4	44 nM	13 nM	
Cc1ccccc1N1CCN(C(=O)n2nnc3ccccc32)CC1	0.04	3 nM	71 nM	
O=C(N1CCN(c2ccccc2[N+](=O)[O-])CC1)n1nnc2ccccc21	0.08	19 nM	224 nM	
O=C(c1cccc(CN2CCN(C(=O)n3nnc4ccccc43)CC2)c1)N1CCCCC1	1.6	58 nM	36 nM	
O=C(N1CCC(Cc2ccccc2)CC1)n1nnc2ccccc21	0.7	2 nM	3 nM	
O=C(N1CCN(c2ccc([N+](=O)[O-])cc2)CC1)n1nnc2ccccc21	1.7	34 nM	20 nM	
O=C(N1CCN(Cc2cccc(-c3ccccc3)c2)CC1)n1nnc2ccccc21	0.4	9 nM	23 nM	
O=C(N1CCN(Cc2ccc(Br)cc2)CC1)n1nnc2ccccc21	2.5	22 nM	9 nM	
CN(C)C(=O)c1cc(N2CCN(C(=O)n3nnc4ccccc43)CC2)ccc1[N+](=O)[O-]	79	5010 nM	63 nM	
O=C(N1CCN(Cc2ccc([N+](=O)[O-])cc2)CC1)n1nnc2ccccc21	7.6	89 nM	12 nM	
O=C(N1CCN(C(c2ccccc2)c2ccccc2)CC1)n1nnc2ccccc21	1040	562 nM	0.54 nM	Ratio IC50 [6]: 70; Ki (Monoglyceride lipase [7]): 75.7 nM; Ratio [8]: 208000; inhibition [9]: Active; Ratio IC50 [10]: 70
CN(C)C(=O)c1cccc(CN2CCN(C(=O)n3nnc4ccccc43)CC2)c1	2.7	275 nM	102 nM	
O=C(O)c1cccc(CN2CCN(C(=O)n3nnc4ccccc43)CC2)c1	41	27500 nM	676 nM	
COc1ccc(N2CCN(C(=O)n3nnc4ccccc43)CC2)cc1	0.47	15 nM	32 nM	
O=C(Nc1ccccc1)c1cc(N2CCN(C(=O)n3nnc4ccccc43)CC2)ccc1[N+](=O)[O-]	19	363 nM	19 nM	
O=C(NCCc1ccc(O)c(O)c1)n1nnc2ccccc21			10500 nM	
O=C(N1CCN(Cc2ccccc2)CC1)n1nnc2ccccc21	2.4	19 nM	8 nM	
O=C(N1CCN(Cc2ccccc2-c2ccccc2)CC1)n1nnc2ccccc21	1	32 nM	33 nM	
